Legend:
KDM5B PHD3 finger [1] = assay: 1H,15N HSQC NMR titration, KDM5B PHD3; assay type: binding, human; conditions: WT PHD3; 1H,15N HSQC titration, 298K, 0.1 mM protein, 12-mer peptides
Outline: (§1)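 1H,15N HSQC titration of uniformly 15N-labeled PHD3 at 0.1 mM, wild type or mutated (including D1506R). Spectra recorded with increasing concentrations of 12-mer histone tail peptides and superimposed. Per-residue normalized chemical shift changes calculated as Δδ = √[(ΔδH)² + (ΔδN/5)²].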

[2] = tested on: KDM5B PHD3 mutants (W1502, W1512, D1506R); assay: Binding to KDM5B PHD3 mutants; set-up: species or system human; conditions: Fig. 6c-e
Outline: as §1

KDM5B PHD1 finger = target: T1, KDM5B PHD1 finger (Homo sapiens, UniProt Q9UGL1); assay: 1H,15N HSQC NMR titration, KDM5B PHD1; assay type: binding; conditions: WT PHD1; NMR spectra, 298K, 0.1 mM 15N-labeled protein, 12-mer peptide
T1 sequence (Q9UGL1 309-359 limits assumed): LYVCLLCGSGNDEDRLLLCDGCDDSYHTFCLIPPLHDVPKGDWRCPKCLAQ
Outline: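 Uniformly 15N-labeled wild-type PHD1 at 0.1 mM; 1H,15N HSQC spectra recorded over increasing concentrations of 12-mer histone tail peptides. Normalized shift change Δδ = √[(ΔδH)² + (ΔδN/5)²] in ppm. Kd obtained by nonlinear least-squares fit of Δδ against peptide and protein concentrations to a quadratic binding equation.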

KDM5B PHD3 finger [3] = assay: Tryptophan fluorescence titration, KDM5B PHD3; assay type: binding, human; conditions: WT PHD3; NMR and fluorescence spectroscopy
Outline: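 Tryptophan fluorescence at 25 °C: PHD3 in PBS titrated with increasing histone peptide concentrations. Excitation 295 or 280 nm; emission scanned 305–405 nm in 0.5 nm steps with 1 s integration; three scans averaged. Kd from nonlinear least-squares fit of intensity change to a quadratic binding equation; mean of three separate experiments, error as standard deviation.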

Row | interaction with PHD3 D1506R mutant ([2]; acidic D1506 replaced with an arginine) | interaction with PHD3 W1502 and W1512 mutants ([2]; mutation of W1502 and W1512) | Substance | pattern of chemical shift changes in HSQC spectra of PHD3 (KDM5B PHD3 finger [1]) | affinity of association (KDM5B PHD1 finger) | preference of PHD3 among H3K4me3/2/1/0 (KDM5B PHD3 finger [3])
1 | – | – | H3K4me1: H3K4me1 peptide, residues 1-12 of H3, monomethylated lysine 4 | almost identical pattern of chemical shift changes | – | –
2 | – | – | H3K4me2: H3K4me2 peptide, residues 1-12 of H3, dimethylated lysine 4 | almost identical pattern of chemical shift changes | – | –
3 | reduced it | disrupted interaction | H3K4me3: trimethylated H3K4me3 peptide, 12-mer histone tail peptide; biotinylated in pull-downs | almost identical pattern of chemical shift changes | almost negligible association in the mM range of affinities | only slight preference for the trimethylated state of H3K4

— publication PMC3918441 (Cell reports, 2014)
